Laboratory results reported in ChEMBL document CHEMBL1177857, “Functionalized aurones as inducers of NAD(P)H:quinone oxidoreductase 1 that activate AhR/XRE and Nrf2/ARE signaling pathways: synthesis, evaluation and SAR” (Eur J Med Chem, 2010).

Key:
[1] = Cytotoxicity against mouse Hepa-1c1c7 cells assessed as cell survival at 5 uM after 48 hrs by MTT assay; assay type: cell-based; conditions: read-out: Activity
Method in brief: (§1)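 MTT (0.5 mg/ml) added for 3 h at 37 °C, formazan dissolved in DMSO and read at 590 nm. Survival (%) = (A treated − A blank)/(A untreated − A blank) × 100.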

[2] = Induction of NQO1 activity in mouse Hepa-1c1c7 cells at 25 uM after 48 hrs relative to control
[3] = Induction of NQO1 activity in mouse Hepa-1c1c7 cells at 5 uM after 48 hrs relative to control
[4] = Cytotoxicity against mouse Hepa-1c1c7 cells assessed as cell survival at 25 uM after 48 hrs by MTT assay; assay type: cell-based; conditions: read-out: Activity; method in brief: as §1

SMILES	viability at 48 h, 5 µM [1]	fold change (FC) [2]	fold change (FC) [3]	viability at 48 h, 25 µM [4]
Cc1ccc(/C=C2\Oc3cc(O)ccc3C2=O)cc1	98%	0.9	1.59	100%
COc1cccc(/C=C2\Oc3ccc(O)cc3C2=O)c1	104%	1.18	1.19	110%
O=C1/C(=C/c2ccc(Cl)cc2)Oc2cc(O)cc(O)c21	93%	1.7	1.59	96%
COc1cc(OC)c2c(c1)OC(=O)/C2=C\c1ccc(Cl)cc1	115%	1.9	1.42	110%
COc1ccc(/C=C2\Oc3cc(O)cc(O)c3C2=O)cc1	109%	0.82	1.15	114%
COc1cc(OC)c2c(c1)O/C(=C\c1ccc(C(F)(F)F)cc1)C2=O	90%	0.83	1.08	93%
O=C1/C(=C/c2ccccc2)Oc2cc(O)ccc21	115%	1.85	1.14	110%
COc1cc(OC)c2c(c1)OC(Cc1ccccc1)C2=O (centres undefined)	95%	–	1.46	–
COc1cccc(/C=C2\Oc3cc(OC)cc(OC)c3C2=O)c1	100%	1.59	0.91	103%
COc1ccc(/C=C2\Oc3cc(OC)cc(OC)c3C2=O)cc1 [4,4',6-TRIMETHOXY-AURONE]	93%	0.91	1.06	87%
COc1cc(OC)c2c(c1)O/C(=C\c1ccc(Cl)cc1)C2=O	93%	–	2.13	–
COc1cccc(/C=C2\Oc3cc(O)ccc3C2=O)c1	85%	1.01	1.22	84%
O=C1/C(=C/c2ccccc2)Oc2ccc(O)cc21	–	–	2.28	–
COc1ccc(/C=C2\Oc3ccc(O)cc3C2=O)cc1	–	1.17	1	–
COc1cc(OC)c2c(c1)O/C(=C\c1ccc(O)cc1O)C2=O	51%	1.4	1.03	–
COc1ccc(/C=C2\C(=O)Oc3ccc(O)cc32)cc1	110%	1.71	1.35	118%
COc1ccccc1/C=C1\Oc2cc(O)cc(O)c2C1=O	103%	1.52	1.48	100%
O=C1/C(=C/c2ccccc2)Oc2cc(O)cc(O)c21	110%	1.3	1.39	100%
O=C1/C(=C/c2ccc(O)cc2)Oc2cc(O)ccc21	100%	–	–	98%
O=C1Oc2ccc(O)cc2/C1=C/c1cccc(O)c1	95%	1.83	1.64	87%
COc1cc(OC)c2c(c1)O/C(=C\c1ccc(C)cc1)C2=O	89%	1.34	1.34	93%
O=C1Oc2ccc(O)cc2/C1=C/c1ccc(F)cc1	101%	1.23	1.2	121%
COc1cc(OC)c2c(c1)O/C(=C\c1ccc(N(C)C)cc1)C2=O	101%	0.96	1.16	98%

SMILES	viability at 48 h, 5 µM [1]	fold change (FC) [2]	fold change (FC) [3]	viability at 48 h, 25 µM [4]
O=C1/C(=C/c2ccc(O)cc2)Oc2ccc(O)cc21	–	0.94	1.22	–
Cc1ccc(/C=C2\Oc3ccc(O)cc3C2=O)cc1	–	1.36	1.14	–
COc1cc(OC)c2c(c1)O/C(=C\c1ccccc1C)C2=O	91%	1.42	1.79	87%
O=C1/C(=C/c2cccc(O)c2)Oc2ccc(O)cc21	98%	1.66	1.29	89%
COc1ccc(/C=C2\Oc3cc(O)ccc3C2=O)cc1	91%	1.5	1.19	95%
COc1cc(OC)c2c(c1)O/C(=C\c1cnc3ccccc3c1)C2=O	93%	1.5	1.79	97%
COc1cc(OC)c2c(c1)O/C(=C\c1ccc(C#N)cc1)C2=O	91%	1.37	1.36	95%
O=C1/C(=C/c2ccc(Cl)cc2)Oc2ccc(O)cc21	–	1.18	1.32	–
O=C1/C(=C/c2ccccc2Cl)Oc2ccc(O)cc21	98%	1.71	1.33	94%
Cc1ccc(/C=C2\Oc3cc(O)cc(O)c3C2=O)cc1	103%	1.49	1.38	95%
COc1cc(OC)c2c(c1)OC(=O)/C2=C\c1ccccc1O	121%	1.1	1.49	89%
O=C1/C(=C/c2ccccc2Cl)Oc2cc(O)ccc21	120%	1.3	1.02	117%
N#Cc1ccc(/C=C2\Oc3ccc(O)cc3C2=O)cc1	–	1.25	1.3	–
N#Cc1ccc(/C=C2\Oc3cc(O)ccc3C2=O)cc1	94%	1.31	1.15	90%
N#Cc1ccc(/C=C2\Oc3cc(O)cc(O)c3C2=O)cc1	115%	1.35	1.14	102%
O=C1/C(=C/c2cccc(Cl)c2)Oc2cc(O)cc(O)c21	96%	1.71	1.45	86%
O=C1Oc2ccc(O)cc2/C1=C/c1cccc(F)c1	127%	1.32	1.14	120%
COc1cc(OC)c2c(c1)O/C(=C\c1ccc(O)cc1)C2=O	94%	1.29	1.18	89%
COc1ccccc1/C=C1\C(=O)Oc2ccc(O)cc21	92%	1.44	1.01	110%
O=C1Oc2ccc(O)cc2/C1=C/c1ccccc1F	102%	1.34	1.05	114%
COc1cc(OC)c2c(c1)O/C(=C\c1cccnc1)C2=O	94%	1.9	1.8	98%
COc1cc(OC)c2c(c1)O/C(=C\c1ccc(N3CCN(C)CC3)cc1)C2=O	93%	1.4	1.25	89%
O=C1Oc2ccc(O)cc2/C1=C/c1ccccc1	89%	1.37	1.15	94%
